We go through 41 compounds from ChEMBL document CHEMBL4732040, “Irreversible inhibition of BoNT/A protease: proximity-driven reactivity contingent upon a bifunctional approach” (RSC Med Chem, 2021).

The structures appear in SMILES notation. Structures can show the parent of a compound that is named as a salt. Activity calls are given as the source filed them. The calls are words filed in the database; no cut-off is given here.

Data set [1] addresses Botulinum neurotoxin type A (Clostridium botulinum) (UniProt P0DPI0). Nature of the data set: Time dependent inhibition of Clostridium botulinum BoNT/A light chain (1 to 425 residues) using SNAPtide flp6 as substrate by FRET assay. Conditions: dose 100.0 µM, time hrs <=8.
The next data set relates to HEK293. Put plainly: Cytotoxicity against human HEK293 cells assessed as reduction in cell viability incubated for 24 hrs by MTT assay. The class given is cell-based. The following applies: for Activity: human, hek293, 24 h, time 24 hrs. A digest of the protocol:
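HEK293 cells were exposed to compound for 24 h before viability read-out. The paper reports n = 3, with error bars as SD.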
A general note: Tetrazolium dyes change colour on reduction, which living cells bring about.

Data set [2] is described as follows: GSH reactivity assessed as pseudo first order rate constant at 1 mM in presence of glutathione. Conditions: 1000 µM. The class given is physicochemical.
Data set [3] deals with Botulinum neurotoxin type A (Clostridium botulinum) (UniProt P0DPI0). Nature of the data set: Irreversible inhibition of Clostridium botulinum BoNT/A light chain (1 to 425 residues) assessed as ratio of Kinact/Ki using SNAPtide flp6 as substrate inhibited for 1 hr by FRET assay.
Sequence of Botulinum neurotoxin type A (Clostridium botulinum) (P0DPI0 2-448 limits assumed): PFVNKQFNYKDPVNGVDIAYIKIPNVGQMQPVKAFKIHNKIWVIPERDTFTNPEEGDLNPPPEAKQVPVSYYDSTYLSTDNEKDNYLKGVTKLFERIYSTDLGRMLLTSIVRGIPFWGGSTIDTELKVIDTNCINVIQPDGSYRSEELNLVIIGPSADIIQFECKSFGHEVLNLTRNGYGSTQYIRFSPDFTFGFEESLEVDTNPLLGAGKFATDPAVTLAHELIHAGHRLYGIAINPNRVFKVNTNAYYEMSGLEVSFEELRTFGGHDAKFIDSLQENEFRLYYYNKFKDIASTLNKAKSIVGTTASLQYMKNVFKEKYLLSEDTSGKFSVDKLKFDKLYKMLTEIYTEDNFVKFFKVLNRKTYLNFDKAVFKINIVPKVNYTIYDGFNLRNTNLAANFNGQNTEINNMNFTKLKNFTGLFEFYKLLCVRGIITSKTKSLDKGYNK
A short description of data set [4]: GSH reactivity assessed as half life at 1 mM in presence of glutathione. The class given is physicochemical.
In a further data set the target is Neutrophil collagenase (Homo sapiens, UniProt P22894). Put plainly: Inhibition of MMP-8 (unknown origin) at 25 uM using TQ3-GABA-Pro-Cha-Abu-Smc-His-Ala-Dab(6'-TAMRA)-Ala-Lys-NH2 as substrate bu fluorometric analysis. Summed up: (§1)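 Residual activity of each MMP in the panel was measured in the presence of compound at 25 μM.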
Sequence of Neutrophil collagenase (P22894 whole entry): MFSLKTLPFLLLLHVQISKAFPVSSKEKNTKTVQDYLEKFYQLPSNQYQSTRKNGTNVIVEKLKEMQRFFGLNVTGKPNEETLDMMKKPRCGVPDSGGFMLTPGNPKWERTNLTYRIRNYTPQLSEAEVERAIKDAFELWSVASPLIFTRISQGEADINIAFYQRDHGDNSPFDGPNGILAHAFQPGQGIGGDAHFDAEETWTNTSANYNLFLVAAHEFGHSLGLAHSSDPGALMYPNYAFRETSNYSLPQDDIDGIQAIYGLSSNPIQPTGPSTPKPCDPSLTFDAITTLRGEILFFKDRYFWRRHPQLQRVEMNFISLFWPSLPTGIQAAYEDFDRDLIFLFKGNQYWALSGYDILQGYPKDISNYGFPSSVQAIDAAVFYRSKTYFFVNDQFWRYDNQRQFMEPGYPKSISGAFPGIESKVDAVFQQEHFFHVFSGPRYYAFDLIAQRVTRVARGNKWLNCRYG
In data set [5] the target is T1, Matrix metalloproteinase-19 (Homo sapiens, UniProt Q99542).
T1 sequence (Q99542 whole entry): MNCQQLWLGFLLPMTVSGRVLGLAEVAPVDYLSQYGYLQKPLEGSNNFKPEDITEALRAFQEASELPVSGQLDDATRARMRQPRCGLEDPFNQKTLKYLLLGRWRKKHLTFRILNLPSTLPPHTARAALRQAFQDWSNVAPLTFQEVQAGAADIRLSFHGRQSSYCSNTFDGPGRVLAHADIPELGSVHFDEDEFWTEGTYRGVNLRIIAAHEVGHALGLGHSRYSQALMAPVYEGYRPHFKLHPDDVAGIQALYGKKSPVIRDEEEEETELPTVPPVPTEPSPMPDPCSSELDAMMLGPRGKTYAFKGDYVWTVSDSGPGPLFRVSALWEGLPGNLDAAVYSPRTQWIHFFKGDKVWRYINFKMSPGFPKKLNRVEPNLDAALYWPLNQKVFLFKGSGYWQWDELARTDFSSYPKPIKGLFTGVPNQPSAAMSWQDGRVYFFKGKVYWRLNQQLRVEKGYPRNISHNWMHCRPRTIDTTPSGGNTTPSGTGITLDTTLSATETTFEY
Nature of the data set: Inhibition of MMP-19 (unknown origin) at 25 uM using TQ3-GABA-Pro-Cha-Abu-Smc-His-Ala-Dab(6'-TAMRA)-Ala-Lys-NH2 as substrate bu fluorometric analysis. A digest of the protocol: as §1

The target in data set [6] is 72 kDa type IV collagenase (Homo sapiens, UniProt P08253). Put plainly: Inhibition of MMP-2 (unknown origin) at 25 uM using TQ3-GABA-Pro-Cha-Abu-Smc-His-Ala-Dab(6'-TAMRA)-Ala-Lys-NH2 as substrate bu fluorometric analysis. Summed up: as §1
Sequence of 72 kDa type IV collagenase (P08253 whole entry): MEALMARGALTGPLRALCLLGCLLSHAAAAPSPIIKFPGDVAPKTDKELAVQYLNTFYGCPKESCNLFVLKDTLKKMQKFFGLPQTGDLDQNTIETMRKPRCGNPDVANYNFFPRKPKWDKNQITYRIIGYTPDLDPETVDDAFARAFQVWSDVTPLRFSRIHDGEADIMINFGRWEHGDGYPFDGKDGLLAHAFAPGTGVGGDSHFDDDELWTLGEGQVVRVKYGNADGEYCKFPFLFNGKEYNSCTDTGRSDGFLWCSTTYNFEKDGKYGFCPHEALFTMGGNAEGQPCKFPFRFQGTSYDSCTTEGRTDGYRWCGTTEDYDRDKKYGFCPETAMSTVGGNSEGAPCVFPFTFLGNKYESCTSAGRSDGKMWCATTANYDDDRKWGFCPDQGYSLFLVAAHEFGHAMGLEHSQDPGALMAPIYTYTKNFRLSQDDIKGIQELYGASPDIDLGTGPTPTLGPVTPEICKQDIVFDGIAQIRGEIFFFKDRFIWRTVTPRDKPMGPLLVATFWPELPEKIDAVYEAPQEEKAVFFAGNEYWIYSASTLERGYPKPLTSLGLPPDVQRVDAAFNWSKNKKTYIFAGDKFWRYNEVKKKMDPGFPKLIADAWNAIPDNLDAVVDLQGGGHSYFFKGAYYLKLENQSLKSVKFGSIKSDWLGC
Another data set deals with Collagenase 3 (Homo sapiens, UniProt P45452). Put plainly: Inhibition of MMP-13 (unknown origin) at 25 uM using TQ3-GABA-Pro-Cha-Abu-Smc-His-Ala-Dab(6'-TAMRA)-Ala-Lys-NH2 as substrate bu fluorometric analysis. A digest of the protocol:
as §1

In data set [7] the target is Matrix metalloproteinase-14 (Homo sapiens, UniProt P50281). Put plainly: Inhibition of MMP-14 (unknown origin) at 25 uM using TQ3-GABA-Pro-Cha-Abu-Smc-His-Ala-Dab(6'-TAMRA)-Ala-Lys-NH2 as substrate bu fluorometric analysis. Summed up:
as §1

Another data set addresses T2, Interstitial collagenase (Homo sapiens, UniProt P03956).
T2 sequence (P03956 whole entry): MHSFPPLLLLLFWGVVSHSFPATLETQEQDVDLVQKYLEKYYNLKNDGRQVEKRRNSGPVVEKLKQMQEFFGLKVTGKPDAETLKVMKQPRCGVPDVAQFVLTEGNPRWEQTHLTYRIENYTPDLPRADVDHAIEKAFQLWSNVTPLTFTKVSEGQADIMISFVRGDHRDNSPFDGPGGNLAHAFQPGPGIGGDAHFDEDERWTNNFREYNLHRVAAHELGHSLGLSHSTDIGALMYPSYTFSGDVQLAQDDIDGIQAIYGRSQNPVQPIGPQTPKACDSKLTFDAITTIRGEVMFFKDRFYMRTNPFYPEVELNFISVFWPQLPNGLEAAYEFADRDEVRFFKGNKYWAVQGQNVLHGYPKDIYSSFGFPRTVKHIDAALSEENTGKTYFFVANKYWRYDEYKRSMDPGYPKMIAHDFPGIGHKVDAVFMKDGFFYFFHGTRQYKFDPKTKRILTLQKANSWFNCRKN
Nature of the data set: Inhibition of MMP-1 (unknown origin) at 25 uM using TQ3-GABA-Pro-Cha-Abu-Smc-His-Ala-Dab(6'-TAMRA)-Ala-Lys-NH2 as substrate bu fluorometric analysis. A digest of the protocol: as §1

In data set [8] the target is Macrophage metalloelastase (Homo sapiens, UniProt P39900). Nature of the data set: Inhibition of MMP-12 (unknown origin) at 25 uM using TQ3-GABA-Pro-Cha-Abu-Smc-His-Ala-Dab(6'-TAMRA)-Ala-Lys-NH2 as substrate bu fluorometric analysis. Summed up: as §1
Sequence of Macrophage metalloelastase (P39900 whole entry): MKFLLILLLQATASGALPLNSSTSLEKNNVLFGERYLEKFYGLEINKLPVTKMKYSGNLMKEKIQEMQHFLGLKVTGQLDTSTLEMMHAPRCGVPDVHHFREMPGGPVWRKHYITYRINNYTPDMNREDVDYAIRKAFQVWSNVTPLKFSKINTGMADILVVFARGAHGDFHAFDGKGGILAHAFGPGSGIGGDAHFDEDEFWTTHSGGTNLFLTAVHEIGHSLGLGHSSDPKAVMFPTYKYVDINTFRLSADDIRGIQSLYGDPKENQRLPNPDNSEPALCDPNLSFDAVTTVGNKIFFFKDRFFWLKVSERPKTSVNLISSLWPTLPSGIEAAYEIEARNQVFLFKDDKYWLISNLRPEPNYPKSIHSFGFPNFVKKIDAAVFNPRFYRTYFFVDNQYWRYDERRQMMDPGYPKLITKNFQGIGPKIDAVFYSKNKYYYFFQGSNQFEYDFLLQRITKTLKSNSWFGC
For another data set, the target named is T3, Matrilysin (Homo sapiens, UniProt P09237).
T3 sequence (P09237 whole entry): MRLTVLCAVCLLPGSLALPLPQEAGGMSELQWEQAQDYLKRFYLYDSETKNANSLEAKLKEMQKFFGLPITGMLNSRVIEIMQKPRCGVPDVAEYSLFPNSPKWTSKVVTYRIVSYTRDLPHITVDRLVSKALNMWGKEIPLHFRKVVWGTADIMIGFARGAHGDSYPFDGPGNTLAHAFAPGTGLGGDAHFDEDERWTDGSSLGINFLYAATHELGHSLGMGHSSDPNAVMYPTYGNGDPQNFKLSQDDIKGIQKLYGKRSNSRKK
Put plainly: Inhibition of MMP-7 (unknown origin) at 25 uM using TQ3-GABA-Pro-Cha-Abu-Smc-His-Ala-Dab(6'-TAMRA)-Ala-Lys-NH2 as substrate bu fluorometric analysis. Summed up: as §1

The next data set deals with Stromelysin-1 (Homo sapiens, UniProt P08254). Nature of the data set: Inhibition of MMP-3 (unknown origin) at 25 uM using TQ3-GABA-Pro-Cha-Abu-Smc-His-Ala-Dab(6'-TAMRA)-Ala-Lys-NH2 as substrate bu fluorometric analysis. A digest of the protocol:
as §1

Sequence of Stromelysin-1 (P08254 whole entry): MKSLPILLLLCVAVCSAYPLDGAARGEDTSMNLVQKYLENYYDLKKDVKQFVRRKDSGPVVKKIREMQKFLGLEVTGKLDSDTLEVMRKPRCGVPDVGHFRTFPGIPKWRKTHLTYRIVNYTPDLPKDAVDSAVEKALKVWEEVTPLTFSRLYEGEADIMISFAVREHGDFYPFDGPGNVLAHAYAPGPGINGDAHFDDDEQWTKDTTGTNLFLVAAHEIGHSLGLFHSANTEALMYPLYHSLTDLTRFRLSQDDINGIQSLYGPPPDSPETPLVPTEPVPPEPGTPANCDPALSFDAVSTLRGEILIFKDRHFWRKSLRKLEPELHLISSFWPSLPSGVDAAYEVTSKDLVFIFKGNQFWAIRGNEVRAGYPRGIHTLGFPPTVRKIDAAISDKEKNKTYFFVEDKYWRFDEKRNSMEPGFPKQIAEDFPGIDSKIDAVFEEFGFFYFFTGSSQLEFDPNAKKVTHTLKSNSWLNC

As for `O=C(CCl)NCCCCN(O)C(=O)/C=C/c1ccc(Cl)cc1Cl`, the TDI entry in [1] was “inactive”. On the same count and under the same terms, the result for `C#CCCCCN(O)C(=O)/C=C/c1ccc(Cl)cc1Cl` reads “inactive”. The same measure, in the same setting: the result for `O=C(/C=C/C(F)F)NCCCCN(O)C(=O)/C=C/c1ccc(Cl)cc1Cl` reads “inactive”; that for `C#CCCN(O)C(=O)/C=C/c1ccc(Cl)cc1Cl`, “inactive”; that for `O=C(NCCN(O)C(=O)/C=C/c1ccc(Cl)cc1Cl)C(F)Cl` (stereo not drawn), “inactive”. The same measure, in the same setting: the result for `C=C(F)C(=O)NCCN(O)C(=O)/C=C/c1ccc(Cl)cc1Cl` reads “inactive”; that for `N#CC1(NC(=O)CCCN(O)C(=O)/C=C/c2ccc(Cl)cc2Cl)CC1`, “inactive”.

Consider `C#CCN(O)C(=O)/C=C/c1ccc(Cl)cc1Cl`, for which, in data set [1], the TDI result is “inactive”.

As for `O=C(/C=C/c1ccc(Cl)cc1Cl)N(O)CCCCCCC1CO1` (stereo not drawn), in data set [1], the TDI result was “inactive”. `O=C(/C=C/c1ccc(Cl)cc1Cl)N(O)CCCN1C(=O)CCC1=O`: in data set [1], the inhibition entry is “inactive”. The Activity result with HEK293 is listed as “Non-Toxic”. In general, IC50 refers to the concentration needed to halve the response being measured. For the compound `O=C(/C=C/c1ccc(Cl)cc1Cl)NCCCN1C(=O)C=CC1=O`, in [1], the TDI result was “Active”. For the same compound, the IC50 with HEK293 (Homo sapiens, HEK293, 24 h) was determined as 6 µM.

In the case of `O=C(/C=C/C(F)F)NCCCN(O)C(=O)/C=C/c1ccc(Cl)cc1Cl`, the TDI result in data set [1] is “inactive”. Same read-out and setting: the result for `O=C(NCCCCN(O)C(=O)/C=C/c1ccc(Cl)cc1Cl)C(F)Cl` (stereo not drawn) reads “inactive”. Take `COC(=O)/C=C/C(=O)OC` [DIMETHYL FUMARATE]: the K in data set [2] turned out to be 0.0589 min⁻¹. `CC(=O)NCCCN(O)C(=O)/C=C/c1ccc(Cl)cc1Cl`: in data set [1], the TDI result is “inactive”. Besides, the Activity entry with HEK293 is on record as “Non-Toxic”.

With `O=C(NCCN(O)C(=O)/C=C/c1ccc(Cl)cc1Cl)Oc1ccccc1`, in data set [1], the TDI entry was “inactive”.

In the case of `O=C(/C=C/c1ccc(Cl)cc1Cl)N(O)CCCCN1C(=O)C=CC1=O`, in data set [3], the Ratio is 46.3 M⁻¹ s⁻¹. As usually defined, the half-life is how long it takes for the measured level to halve. On to `CS(=O)(=O)SCCCCCCN(O)C(=O)/C=C/c1ccc(Cl)cc1Cl`, for which the half-life at 1000 µM in data set [4] is less than 5 min. Also, the Ratio in data set [3] worked out at 514 M⁻¹ s⁻¹. Turning to `C=CC(=O)NCCN(O)C(=O)/C=C/c1ccc(Cl)cc1Cl`, in data set [1], the TDI entry is “inactive”. Still for that read-out and setting: the result for `O=C(CCl)NCCCN(O)C(=O)/C=C/c1ccc(Cl)cc1Cl` reads “inactive”; that for `O=C(CCl)NCCN(O)C(=O)/C=C/c1ccc(Cl)cc1Cl`, “inactive”. Turning to `O=C(CI)NCCCN(O)C(=O)/C=C/c1ccc(Cl)cc1Cl`, the “inhibition (INH)” value (on Neutrophil collagenase; in [5]; in data set [6]; against Collagenase 3; in [7]; on Interstitial collagenase) was “Not Active” throughout. Besides, the “inhibition (INH)” value (in data set [8]; against Matrilysin; on Stromelysin-1) was “Not Active” throughout. For the same compound, the K in [2] turned out to be 0.0611 min⁻¹. Regarding `O=C(CI)NCCCCN(O)C(=O)/C=C/c1ccc(Cl)cc1Cl`, the Ratio in data set [3] is 12.4 M⁻¹ s⁻¹. With `O=C(/C=C/c1ccc(Cl)cc1Cl)N(O)CCCN1C(=O)C=CC1=O`, the “inhibition (INH)” value (against Neutrophil collagenase; in [5]; in data set [6]; on Collagenase 3; in data set [7]; on Interstitial collagenase) was “Active” each time. The “inhibition (INH)” value (in data set [8]; against Matrilysin; against Stromelysin-1) was “Active” in each case. Moreover, the K in [2] was 0.0023 min⁻¹. As to `C=C(F)C(=O)NCCCCN(O)C(=O)/C=C/c1ccc(Cl)cc1Cl`, the TDI result in data set [1] was “inactive”.

`O=C(NCCCN(O)C(=O)/C=C/c1ccc(Cl)cc1Cl)Oc1ccccc1`: the TDI entry in data set [1] is “inactive”. On the same count and under the same terms, the result for `C=CC(=O)NCCCN(O)C(=O)/C=C/c1ccc(Cl)cc1Cl` reads “inactive”; that for `O=C(CBr)NCCCCN(O)C(=O)/C=C/c1ccc(Cl)cc1Cl`, “inactive”; that for `C=CC(=O)NCCCCCN(O)C(=O)/C=C/c1ccc(Cl)cc1Cl`, “inactive”. Still for that read-out and setting: the result for `C#CCCCN(O)C(=O)/C=C/c1ccc(Cl)cc1Cl` reads “inactive”. Regarding `O=C(/C=C/c1ccc(Cl)cc1Cl)NCCCCCC1CO1` (stereo not drawn), in data set [1], the TDI result is “inactive”. The same measure, in the same setting: the result for `O=C(CBr)NCCCN(O)C(=O)/C=C/c1ccc(Cl)cc1Cl` reads “inactive”.

Take `C=C(F)C(=O)NCCCN(O)C(=O)/C=C/c1ccc(Cl)cc1Cl`: the TDI entry in data set [1] was “inactive”. For `C=CC(=O)NCCCCN(O)C(=O)/C=C/c1ccc(Cl)cc1Cl`, the TDI result in [1] was “inactive”. Take `C=CC(=O)NCCCCCCN(O)C(=O)/C=C/c1ccc(Cl)cc1Cl`: the TDI result in data set [1] was “inactive”. Turning to `O=C(NCCCN(O)C(=O)/C=C/c1ccc(Cl)cc1Cl)C(F)Cl` (stereo not drawn), in data set [1], the TDI result was “inactive”. On the same count and under the same terms, the result for `O=C(CBr)NCCN(O)C(=O)/C=C/c1ccc(Cl)cc1Cl` reads “inactive”. `O=C(/C=C/c1ccc(Cl)cc1Cl)NCCCNC(=O)CI`: in data set [1], the TDI entry is “Active”. The Activity entry in the data set with HEK293 was “Toxic”. Take `O=C(/C=C/c1ccc(Cl)cc1Cl)N(O)CCCCC1CO1` (stereo not drawn): in data set [1], the TDI result was “inactive”. Same read-out and setting: the result for `O=C(/C=C/C(F)F)NCCN(O)C(=O)/C=C/c1ccc(Cl)cc1Cl` reads “inactive”.

Turning to `O=C(/C=C/c1ccc(Cl)cc1Cl)N(O)CCCCCC1CO1` (stereo not drawn), the “inhibition (INH)” value (against Neutrophil collagenase; in data set [5]; in data set [6]; at Collagenase 3; in data set [7]; on Interstitial collagenase) was “Not Active” throughout. Moreover, the “inhibition (INH)” value (in data set [8]; against Matrilysin; against Stromelysin-1) was “Not Active” in each case. In data set [2], the K came out at 0.0012 min⁻¹.
